Common to all, as to assay type: biochemical
In experiment [1] the target is T1, HCV NS5BCΔ21 (Hepatitis C virus genotype 1b, UniProt P26663). The experiment can be described thus: Determination of Ki and mode of inhibition. The settings on record: towards template/primer (poly rA/U12 varied), UTP fixed 25 μM. The procedure, abridged: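 Aliquots were taken at defined times, quenched in 5% TCA/0.5 mM pyrophosphate, and counted by GF-B filter binding. Ki and mode came from Dixon and Cornish-Bowden plots. Each run was done at least twice; values average at least triplicates.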

Experiment [2] concerns the target T1, HCV NS5BCΔ21. Nature of the experiment: NS5B RdRp assay. The settings on record: NS5B inhibition (IC50 μM), poly rA/U12, 25 μM UTP, 0.5 mM MnCl2, 10% DMSO, 1 h at 30°C. The procedure, abridged:
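NS5BCΔ21 (300–500 ng) and poly rA/U12 (0.5 μM) sat 5 min on ice before NTPs were added. Reactions ran 1 h at 30°C, then TCA quench and GF-B counting. IC50s were read from curves relative to DMSO control, from at least two independent runs.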

The target in experiment [3] is Klenow fragment of E. coli DNA polymerase I (Escherichia coli, UniProt P00582). The experiment can be described thus: Klenow polymerase counter screen. The conditions noted are these: read-out: IC50 Klenow polymerase counter screen; poly rA/dT18, 10% DMSO. The procedure, abridged: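 Exonuclease-deficient Klenow fragment from E. coli BL-21(DE3), purified by ammonium sulfate fractionation and Biorex-70, used at 10 nM. Ran 37°C for 20 min, TCA/pyrophosphate quench, GF-B filtration, scintillation counting.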

For experiment [4], the target named is HIV-1 RT (Human immunodeficiency virus type 1 group M subtype B, UniProt P04585). Nature of the experiment: HIV-1 RT counter screen. The procedure, abridged:
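His-tagged p66/p51 heterodimeric wild-type RT, Ni-NTA purified, used at 10 nM. Reactions ran 37°C for 20 min, were stopped with ice-cold 5% TCA/0.5 mM pyrophosphate, filtered on GF-B and scintillation counted.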

The target in experiment [5] is T1, HCV NS5BCΔ21. Nature of the experiment: Gel-based incorporation assay. The settings on record: highest concentration of wedelolactone (lane 5, 100 μM), poly rA/U12, 20 min. The procedure, abridged: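 Stopped with 25 mM EDTA/0.5% SDS, then phenol-chloroform extracted and ethanol precipitated. Products were heated 90°C for 5 min, run on denaturing 6% polyacrylamide/7 M urea gel and imaged by phosphorimager.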

Consider `COc1cc(O)c2c(c1)oc(=O)c1c3cc(O)c(O)cc3oc21` [Wedelolactone, 7-methoxy-5,11,12-trihydroxy-coumestan], for which the affinity in experiment [1] (Ki competitive), expressed as Ki, was 11.2 µM. Moreover, the Ki uncompetitive in experiment [1] stood at 43 µM. Moreover, the results for the IC50 in experiment [2], in experiment [3] and in experiment [4] were 36.1 µM, > 700 µM and > 250 µM, respectively. Besides, the “extension product formation (gel)” value in experiment [5] was “no detectable extension product”.
